An excerpt weighted towards active compounds, which were near 1.2% of everything screened.
DTT redox prof – compounds producing H2O2 with reducing agent – biochemical, NIH compound library profiling, artefact control for MLSCN library redox annotation, primary screen; DTT-dependent redox cycling H2O2, phenol red/HRP absorbance; 100% = 100 µM peroxide control, 0% = buffer; activation, % at 10 µM; 200,000 tested, 0.03% active;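 active = activation of at least 50% relative to the plate's high and low controls in the primary single-dose screen; inactive = activation below 50%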;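 note: compound incubated with DTT at 0.8 mM final as the reducing agent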
Thrombin inh – thrombin (human) inhibition; 220,000 tested, 0.26% active; alpha-thrombin, Boc-VPR-AMC fluorogenic substrate cleavage; P00734; inhibition, % at 5 µM;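 active = inhibition at or above 40%; inactive = inhibition below 40%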;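 note: 0% = enzyme with no compound and 100% = wells without enzyme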
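System: Human alpha-thrombin protein | Medium: pH 7.5 Tris (50 mM) with NaCl 150 mM, Tween 20 0.05% | Times: Enzyme reaction carried out at room temperature | Detection: AMC fluorescence, 355/460 nm | Evaluation: Percent inhibition scaled between no-compound controls and no-enzyme blanks | Benchmarks: Enzyme without compound as high, wells lacking enzyme as low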
FXIIa inh – inhibitors of human coagulation factor XIIa | P00748 | purified FXIIa, Boc-QGR-AMC fluorogenic substrate, 2 h | inhibition, % at 5 µM | 220,000 tested, 0.3% active; in the data active = inhibition above about 40%;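 note: 0% = enzyme with no compound and 100% = blank without enzyme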
Target sequence (P00748 20-372 limits assumed): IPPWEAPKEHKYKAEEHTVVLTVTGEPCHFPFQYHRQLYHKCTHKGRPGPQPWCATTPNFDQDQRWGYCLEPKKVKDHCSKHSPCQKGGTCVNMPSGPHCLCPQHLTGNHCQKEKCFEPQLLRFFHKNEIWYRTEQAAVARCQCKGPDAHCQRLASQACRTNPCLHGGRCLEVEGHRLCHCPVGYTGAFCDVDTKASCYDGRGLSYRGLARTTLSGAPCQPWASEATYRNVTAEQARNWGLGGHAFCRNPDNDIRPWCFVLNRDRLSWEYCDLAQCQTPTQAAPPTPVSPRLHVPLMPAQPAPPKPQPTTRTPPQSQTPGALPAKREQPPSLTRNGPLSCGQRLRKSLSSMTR
Target sequence (P00748 373-615 limits assumed): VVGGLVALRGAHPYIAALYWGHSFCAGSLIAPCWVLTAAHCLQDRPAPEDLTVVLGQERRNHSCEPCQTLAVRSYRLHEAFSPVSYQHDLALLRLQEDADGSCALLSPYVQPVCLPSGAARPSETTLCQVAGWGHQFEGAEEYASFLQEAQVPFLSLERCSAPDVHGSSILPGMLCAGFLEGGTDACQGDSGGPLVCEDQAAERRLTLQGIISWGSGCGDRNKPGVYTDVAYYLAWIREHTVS
FXIa inh – blocks human coagulation factor XIa protease activity | AID 798 | purified FXIa, Boc-Glu-Ala-Arg-AMC fluorogenic substrate | 220,000 tested, 0.14% active | P03951 | inhibition, % at 5 µM;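 active = inhibition of at least 40%; inactive = inhibition below 40%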;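 note: fluorescence of freed AMC excited at 355 nm; 0% = enzyme without compound and 100% = no enzyme blank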
KLK5 inh – kallikrein 5 (human) inhibition; Q9Y337; recombinant hK5, fluorogenic AMC substrate cleavage; inhibition, % at 5 µM; 210,000 tested, 0.59% active; AID 873;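 active = inhibition of 40% or more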;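 note: 0% = enzyme controls without compound and 100% = no-enzyme blanks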
S1P3 antag – antagonists of human S1P3 receptor; Q99500; CHO S1P3 NFAT-BLA reporter, FRET fluorescence, antagonist mode; inhibition, % at 4.98 µM; 170,000 tested, 0.27% active; AID 485;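 active = inhibition above the plate cutoff, the mean inhibition of test wells on that plate plus 3 SD, cut at about 28% in these data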;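 note: cells challenged with S1P at its EC80 of 0.8 µM; blue over green emission ratio from cleaved BLA substrate after 4 h stimulation; 0% = S1P-stimulated wells and 100% = unstimulated DMSO-only wells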
* marks the source's active call; other numbers are inactive results; · = not tested or not shown; ! = not confirmed by another sample.

SMILES	DTT redox prof	Thrombin inh	FXIIa inh	FXIa inh	KLK5 inh	S1P3 antag
O=C(CN1CCN(Cc2ccccc2)CC1)Nc1ccc(Cl)cn1	0	4	19	8	-23	25
CCN(CC)C(=O)C(C(=O)c1cccc([N+](=O)[O-])c1)n1cc(Cl)ccc1=O (stereo not drawn)	0	4	8	1	-4	-10
O=C(N/N=C/c1cccnc1)c1ccccc1OCc1ccc(Cl)cc1	-1	2	7	2	4	14
Clc1cccc(Cl)c1Cn1cnc2c(NCc3ccco3)ncnc21	-2	14	-6	3	61*	·
Cc1ccc(CCC(=O)Nc2ccccc2F)s1	0	0	2	-2	-14	-1
CCCCNC(=O)CSc1nc2ccc(N3CCOCC3)cc2c(=O)n1Cc1ccc(OC)cc1	-2	0	10	1	·	10
CC(=O)NNC(=S)NC(=O)c1ccccc1	0	43*	42*	21	8	3
C=CCN1CCN(C(c2ccc(Cl)cc2)c2nnnn2CCc2ccc(OC)c(OC)c2)CC1 (stereo not drawn)	0	-3	-11	-4	0	104*
CN(C)/C(CN1CCN(C=O)CC1)=C1\N=C(c2ccccc2)OC1=O	1	9	2	4	66*	·
Fc1ccc(Cn2c(-c3cscn3)nc3ccccc32)c(Cl)c1	0	-7	7	-7	1	·
Cc1nnc(NC(=O)c2c(F)cccc2F)s1	-1	-3	21	6	-7	·
CC1Cc2ccccc2N1C(=O)C1CCCN(S(=O)(=O)c2cccc3cccnc23)C1 (stereo not drawn)	-1	-2	29	20	-4	82*
O=CN1CCN(C(=O)c2ccc(-c3nc4ccccc4s3)s2)CC1	-1	12	14	6	-8	-2
O=C(NCc1ccccc1)c1cccnc1N1CCOCC1	1	10	-8	2	72*	5
CCNc1ccc2c(Cl)cc(=O)oc2c1	1	0	56*	31	-48	20
O=C(Cc1cccs1)Nc1nnc(Cc2ccc(F)cc2)s1	0	23	31	15	77*	·
Cc1ccc(C(=O)NC(NC(=S)Nc2ccc(S(N)(=O)=O)cc2)C(Cl)(Cl)Cl)cc1 (stereo not drawn)	1	30	2	-4	44*	1
Cc1ccc(N2CC(C(=O)N/N=C/c3cccc([N+](=O)[O-])c3)CC2=O)cc1 (stereo not drawn)	1	104*	17	5	33	·
O=C(NC1CCCCC1)N1CCC(c2nc3ccccc3[nH]2)CC1	1	-2	7	-8	-22	-16
Fc1ccc(SCCc2ccccn2)cc1	·	-2	40*!	-1	-2	3
COc1ccc(-n2nnc3c(=O)n(CC(=O)Nc4cc(C)on4)cnc32)cc1OC	-1	1	1	-4	-5	-15
Cc1sc2ncnc(OCC(=O)NC3CCS(=O)(=O)C3)c2c1C (stereo not drawn)	·	29	24	20	103*	-16
CCC(=O)Nc1cc(C(C)C)c(O)cc1C	3	18	18	6	83*	-27
Cc1ccc2nc(NC(=O)C3CCCN(S(=O)(=O)c4cccc5nsnc45)C3)sc2c1 (stereo not drawn)	2	15	45*	17	31	16
FC(F)(F)c1cccc(-c2nn[nH]n2)c1	0	-3	·	-3	-2	-10
SMILES	DTT redox prof	Thrombin inh	FXIIa inh	FXIa inh	KLK5 inh	S1P3 antag
CN(/N=C/c1ccc2c(c1)OCO2)c1nc(N2CCOCC2)nc(N2CCOCC2)n1	0	-11	100*	1	-3	-15
CC1CC(C)CN(S(=O)(=O)c2ccc(C(=O)N3CCN(c4ccccc4)CC3)cc2)C1 (stereo not drawn)	-2	4	5	1	40*	21
Cc1ccc(C)n1-n1cnc2sc(-c3ccccc3)cc2c1=O	2	-9	1	-1	3	20
CN(Cc1ccccc1)c1nc2c(c(=O)[nH]c(=O)n2C)n1CCCSc1ncccn1	-1	5	52*	42*	-17	2
O=[N+]([O-])c1ccc(N2CCCC2)cc1NC1CC1	0	12	9	9	44*	-6
C=C(C)COc1ccc(-c2[nH]ncc2Oc2cccc(OC)c2)c(O)c1	0	20	29	2	63*	-19
CNC(=S)N1CCC(NC(=O)c2ccco2)CC1	·	29	25	44*	18	5
CCn1nc(C)c(Br)c1Nc1ccc(Br)cc1	-1	-4	4	-4	-3	12
COc1ccc(/C=C/C(=O)NCc2ccccn2)cc1OC	-1	-11	-1	-6	-8	-23
CCc1ccc(C2c3[nH]c4ccccc4c3CCN2C(=O)c2cc[n+]([O-])cc2)cc1 (stereo not drawn)	·	36	30	16	50*	-1
Cc1cc(/C=C(\C#N)C(=O)Nc2ccc(Cl)cc2)c(C)n1-c1ccc(N2CCOCC2)c([N+](=O)[O-])c1	-1	4	20	12	-4	-20
Clc1ccccc1-c1nc(-c2ccncc2)no1	·	0	11	1	-3	6
Cc1ccc2c(c1)NC(=O)C(CC(=O)NCCCN1CCCCC1C)O2 (stereo not drawn)	0	13	12	3	47*	-19
COc1ccc(CCNC(=O)Cn2nnc(-c3ccc(N4CCOCC4)cc3)n2)cc1OC	1	2	-6	-9	126*	-28
COC(=O)c1ccc(NC(=O)CCn2cccc2)cc1	-1	-2	10	-2	-3	-6
Cc1cc(=O)[nH]c2c1c(C)nn2C1CCCC1	2	3	-1	-1	54*	3
O=C(O)c1ccccc1C(=O)c1ccc(Br)s1	-1	1	3	-3	-5	-14
Cc1c(O)c(S(=O)c2ccccc2)c(=O)n(-c2ccccc2)c1-c1ccccc1 (stereo not drawn)	0	0	10	5	-8	-9
Nn1c(SCC(=O)Nc2cc(S(=O)(=O)N3CCOCC3)ccc2Cl)nnc1-c1cccnc1	0	-4	7	-4	-3	-12
O=C(N/N=C/c1cn(Cc2ccccc2)c2ccccc12)c1ccncc1	-1	2	5	-1	-4	-11
Clc1ccc(-c2cccs2)nn1	-2	-1	4	-3	0	6
O=C1CN(C(=O)COC(=O)c2oc3ccccc3c2COc2ccccc2)c2ccccc2N1	0	3	47*	20	-17	·
OC1C2(Cc3ccccc3)CN3CCN(C2)CC1(Cc1ccccc1)C3 (stereo not drawn)	2	3	-4	-6	110*	·
c1ccc(OCc2nc3c4c(ncn3n2)-c2ccccc2CC42CCCC2)cc1	1	-4	8	8	-19	-8
Cn1c(Cl)nc2c1c(=O)n(Cc1cccc(Br)c1)c(=O)n2C	-1	104*	12	14	34	·

Source: PubChem
